Assay results as given in the EternaBench riboswitch data.

Key:
MS2 coat protein [1] = assay: apparent Kd, MS2 coat protein; higher = weaker binding; RNA-MaP array; tryptophan 2.4 mM where present; settings: designed as: ON switch for tryptophan
Summary of the method: (§1)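 Apparent Kd: the median of filtered binding-curve fits from single clusters. Designs were transcribed on Illumina sequencing-chip clusters by stalled E. coli RNA polymerase and titrated with SNAP-549-labelled MS2 coat protein from 0.7 or 1.5 nM, doubling to 3 µM, in 100 mM Tris-HCl pH 7.5, 80 mM KCl, 4 mM MgCl2, BSA, DTT, yeast tRNA and Tween-20. Each series ran without and then with constant ligand, and green signal was normalised to red-channel RNA signal and control-cluster median Fmax.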

MS2 coat protein [2] = assay: apparent Kd, MS2 coat protein; higher = weaker binding; RNA-MaP array; theophylline 2 mM where present
Summary of the method: as §1

[3] = designed as: ON switch for theophylline, no ligand
[4] = ligand present: theophylline, designed as: ON switch for theophylline
[5] = designed as: OFF switch for theophylline, no ligand
[6] = ligand present: theophylline, designed as: OFF switch for theophylline

Sequence	apparent Kd (MS2 coat protein [2]; [5]) [nM]	apparent Kd (MS2 coat protein [2]; [6]) [nM]	also measured
CUACAUUUGUAGAAACCGGUCACCGUUACUCGAGGACCGGUACGGCCGCCACUCGUGUCACGUGAUACAUGAGGAUCACCCAUGU	–	–	apparent Kd (MS2 coat protein [1]; no ligand): 37.4 nM; apparent Kd (MS2 coat protein [1]; ligand present: tryptophan): 31.3 nM
AGCCGGAUUACGGCCGCCACUGUAGACGUGACGAAAGUCGCGUCAACAUGAGGAUCACCCAUGUACAGGACCGGGUGGUCAGGCG	–	–	apparent Kd (MS2 coat protein [1]; no ligand): 173 nM; apparent Kd (MS2 coat protein [1]; ligand present: tryptophan): 41.2 nM
UUUGAGAUAACAGAUACCAGCGUGUUAUAAAACAUGAGGAUCACCCAUGUAGUGAUCAAGCGCCCUUGGCAGCUGGUAUUUUAGG	–	–	apparent Kd (MS2 coat protein [2]; [3]): 95.2 nM; apparent Kd (MS2 coat protein [2]; [4]): 210 nM
GAGGUCCUGAGAGAUACCAGUGAGGCCACAUGAGGAUCACCCAUGUCCCUCACUCCGGCCCACCCUUGGCAGCUCGGAAGGUAAA	18.1	119	–
UAGGUGAUCUUCAACGGAAAACGUUGUGAUACCAGCCAACAAUACGGCCCUUGGCAGCACAUGAGGAUCACCCAUGUGUACACCG	29.4	193	–
GAGCUGAUGUAGGCCGGAUAUCCGGGAGAUACCAGUACAGAAAUGUACCCUUGGCAGCUCUUUCCUACAUGAGGAUCACCCAUGU	16.6	96	–
UGUAACAUGAGGAUCACCCAUGUGAGUGAUACCAGAUAAGUAGUAGUCCCUUGGCAGCAUAUUGGGCGAGUGUAUAGUCUAUGCG	–	–	apparent Kd (MS2 coat protein [2]; [3]): 146 nM; apparent Kd (MS2 coat protein [2]; [4]): 193 nM
UUUGCACAUGAGGAUCACCCAUGUACAGAUACCAGCCUCAUCUACGGCCCUUGGCAGCUGAGACAAUGGUGACGUGAUGGGCUUU	11.3	16.2	–
AUAACUGUCAAGGAAGGUGAUCCAGCAGAUACCAGCUAGGAAACUAGCCCUUGGCAGCUGCAACAUGAGGAUCACCCAUGUAAUA	76.8	121	–
UAUAUAUAUAUUGAUACCAGCAGAGAAAACAUAUAUCCUAACAUGAGGAUCACCCAUGUAUGCCCUUGGCAGCGAUAUAUAUAUA	26	32.3	–
GGUUUCGCGGGCGAUACCAGCUUGAUCGUACUGGCCUGGUACAUGAGGAUCACCCAUGUAAGCCCUUGGCAGCGCGCGCGAGACC	11.3	24.7	–
GAUGAACUAUUUGAUACCAGACAACAUGAGGAUCACCCAUGUGCGCGUCGUCCUCUGCCUGUCCCUUGGCAGCGGAUAGUUUAUC	59.5	89.9	–
AAAUAAAUAACUGAUACCAGUCGGACAACAUGAGGAUCACCCAUGUUCACCCAUGUUGAGGACCCUUGGCAGCAGAAAUAUAAAA	92.3	185	–
GCAUGUGGAGUCUUACUAGAGAGGACAGAUACCAGUAAGAUGUGAUACCCUUGGCAGCUGCGAUUUACAUGAGGAUCACCCAUGU	21.5	24.2	–
GGUGGGACUUGUGAUACCAGCCCAGUUCUAAUCGAACUGCACAUGAGGAUCACCCAUGUCGGCCCUUGGCAGCAUGAGUAUUUAU	–	–	apparent Kd (MS2 coat protein [2]; [3]): 322 nM; apparent Kd (MS2 coat protein [2]; [4]): 19.3 nM
AUCAGUAGAACUGAUACCAGUCAAAGGCUUUGACCUCAUAACAUGAGGAUCACCCAUGUUGACCCUUGGCAGCAGUAGGCAAGGG	21.4	35.1	–
AAUCUGUCGGGUGAUACCAGCCUCGGCGCAUCUCACGCUGAACAUGAGGAUCACCCAUGUGGCCCUUGGCAGCACAUGACAAAUC	–	–	apparent Kd (MS2 coat protein [2]; [3]): 572 nM; apparent Kd (MS2 coat protein [2]; [4]): 55.1 nM
ACAUGAGGAUCACCCAUGUUCCUCGCCGAUACCAGUGAAGAAGUACGCCCUUGGCAGCGGAAAGAGUAUUUUGGAGAUGAGGUAC	80	88.8	–
CUAUAAGUAACUGAUACCAGUGUACUGACAUGAGGAUCACCCAUGUUGGGUUUUGUUGUACACCCUUGGCAGCAGAAUCUUGUAG	62.1	85	–
UGUACAUGAGGAUCACCCAUGUUACAUGAUACCAGACAUGAGAGUGUCCCUUGGCAGCAUGGAGCUGAUACGGCGGGAAGCCGGA	–	–	apparent Kd (MS2 coat protein [2]; [3]): 26.8 nM; apparent Kd (MS2 coat protein [2]; [4]): 32.6 nM
